An excerpt weighted towards active compounds, which were near 3% of everything screened.
CASP6 VEID inh = blocks human caspase-6 cleavage activity; purified caspase-6, Z-VEID-R110 cleavage fluorescence; inhibition, % at 12.5 µM; 0.53% of 350,000 active;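 active = mean inhibition across replicates at least about 35%, with every replicate also reaching that limit, limit read from the data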;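 note: 0% = median of neutral control wells and 100% = no fluorescence left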
Target sequence (P55212 24-179 limits assumed): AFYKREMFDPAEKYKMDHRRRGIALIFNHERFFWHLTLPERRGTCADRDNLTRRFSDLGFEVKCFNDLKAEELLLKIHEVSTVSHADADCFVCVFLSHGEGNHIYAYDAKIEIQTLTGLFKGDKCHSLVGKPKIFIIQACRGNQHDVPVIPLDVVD
Target sequence (P55212 194-293 limits assumed): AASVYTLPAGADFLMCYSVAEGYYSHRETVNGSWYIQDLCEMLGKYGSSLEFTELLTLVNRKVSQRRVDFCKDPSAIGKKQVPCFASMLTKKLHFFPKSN
Wnt act = activators of Wnt/beta-catenin signaling; Wnt/beta-catenin reporter cell assay, activator, plate reader; activation, % at 9.35 µM; 1.2% of 300,000 active; AID 743398; in the data active = activation above about 30%, passing the limit was not always enough;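 note: 0% = neutral control wells and 100% = positive control wells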
MITF act = activators of MITF-driven TRPM1 promoter activity in SK-MEL-5 cells; SK-MEL-5 TRPM1-promoter luciferase, 24 h; % of positive control, neutral wells = 0; activation, % at 12.5 µM; 0.75% of 300,000 active;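 active = mean activation of at least 80% with every replicate also reaching 80%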;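 note: 0% = neutral control wells and 100% = parthenolide positive control wells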
esBAF inh = blocks esBAF chromatin remodeling in mouse ES cells; Bmi1-luciferase knock-in reporter, 24 h; 100% = twice the neutral-well signal; reporter increase, % at 12.5 µM; 2% of 350,000 active; AID 602393; in the data active = activation above about 40%;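 note: 0% = median of the plate's neutral control wells and 100% = double that signal; a rise in the Bmi1 reporter signal indicates esBAF inhibition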
NSD2 inh = inhibitors of human histone methyltransferase NSD2. 0.54% of 310,000 active. O96028. inhibition, % at 12.5 µM. NSD2 peptide methylation, AlphaScreen, 120 min. AID 743445; in the data active = inhibition above about 50%
XiGFP reactiv = reactivates the inactive X chromosome in mouse fibroblasts | XiGFP mouse fibroblasts, % GFP-positive cells imaging, 3 d; cells co-treated with 5-aza-dC sensitizer; scaled so ellipticine positive control = 100% | activation, % at 7.58 µM | 0.055% of 360,000 active;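 active = mean normalized replicate activation at least 10% and every replicate at or above 10%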;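 note: 0% = median of on-plate neutral control wells and 100% = ellipticine 6 µM median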
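System: 68-5-11 XiGFP fibroblast line; Timing: 3 days compound exposure; Compound dosing: one concentration, pinned; Benchmarks: positive control ellipticine, 6 µM final; Buffer or medium: DMEM containing 5-aza-dC.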
* hit, by the source's call; · = no result shown.

SMILES	CASP6 VEID inh	Wnt act	MITF act	esBAF inh	NSD2 inh	XiGFP reactiv
COc1ccc(NC(=O)N(C)C[C@H]2Oc3c(NS(=O)(=O)c4cccs4)cccc3C(=O)N([C@@H](C)CO)C[C@H]2C)cc1	1	·	·	6	·	0
Cc1ccc(-n2c(C)cc(C=C(C#N)C#N)c2C)cc1	·	25	9	11	-2	·
COc1cc(C(=O)ON=C2C=C(C)C(=O)C(C)=C2)cc(OC)c1OC	-5	-2	-9	·	1	0
O=C(CCSc1nc(-c2ccccc2)c(-c2ccccc2)o1)N1CCCCC1	2	-8	·	·	0	0
CCc1ccc(N2Cc3ccccc3C2)cc1	0	2	86*	·	-121	0
O=C1[C@H](Cc2ccc(C(F)(F)F)cc2)CCn2cc(nn2)COC[C@@H]2CCCCN12	·	·	·	·	·	0
Cc1ccccc1NC(=O)C1CCCN1S(=O)(=O)c1ccccc1C(F)(F)F (stereo not drawn)	-1	50*	-3	4	-2	0
O=C(NCC1COc2ccccc2O1)c1ccc(Br)s1 (stereo not drawn)	-2	7	77	42*	-6	0
COc1ccc(C(O)c2nc(-c3ccc4ccccc4c3)cs2)cc1 (stereo not drawn)	1	1	·	58*	10	0
CCCN1[C@@H]2c3ccc(-c4ccc(OC)cc4)c(=O)n3C[C@H]1[C@H](CO)[C@H]2C(=O)NCC	3	·	·	·	·	0
Cc1ccc(N2CN(Cc3ccco3)CNC2=S)cc1	-2	36*	-4	·	1	0
Cc1ccc(C(C)(C)NC(=O)C2CCC(=O)N(C3CCCCCC3)C2)cc1 (stereo not drawn)	1	-3	70	74*	-2	0
N/C(=N\OC(=O)c1ccco1)c1cccc(Br)c1	·	50*	56	8	-1	·
O=Nc1c2cc3ccccc3[nH]c-2c2ccccc12	-4	74*	18	-1	0	1
Cc1ccc(NC(=O)/C=C/c2ccc([N+](=O)[O-])s2)cc1	·	35*	-80	·	-1	97*
COc1ccccc1NC(=O)N1C[C@@H]2[C@H](c3ccccc31)[C@H](CO)N2C(=O)C1CCCC1	0	·	·	2	·	0
c1ccc(-c2nc(-c3nccc4ccccc34)oc2-c2ccccc2)cc1	0	27	109*	·	-10	0
CC(C)c1ccc(N=C2NN=C(c3cccs3)CS2)cc1	1	-3	100*	·	-2	0
COc1ccc(NC(=O)N(C)C[C@H]2OCCCC[C@H](C)Oc3ccc(NC(=O)NC(C)C)cc3C(=O)N([C@@H](C)CO)C[C@H]2C)cc1	0	·	·	-6	·	0
N#Cc1cc2c(nc1SCc1ccccc1)CCCC2=O	·	49*	3	9	9	·
CCn1c(COc2ccccc2)nc2ccccc21	·	-5	26	58*	-6	·
COC(=O)c1c(NC(C)=O)sc(C(=O)Nc2ccccc2F)c1C	2	37*	58	·	-1	0
NC(=O)c1ccccc1NC(=O)c1ccc2c(c1)OCO2	-1	42*	·	38	-2	0
CC(=O)Nc1cccc(OCc2cccc([N+](=O)[O-])c2)c1	0	-7	43	·	0	0
COCC(=O)N1CC2(C1)CN(Cc1cc(F)ccc1F)[C@H](CO)c1c2c2ccc(OC)cc2n1C	2	·	·	·	·	0
SMILES	CASP6 VEID inh	Wnt act	MITF act	esBAF inh	NSD2 inh	XiGFP reactiv
CCOc1ccc(NC(=O)c2nnn(CC(=O)Nc3ccccc3OC)c2N)cc1	·	·	16	44*	·	·
C[C@@H]1CN([C@H](C)CO)C(=O)c2cc(NC(=O)Nc3ccc(C(F)(F)F)cc3)ccc2O[C@@H](C)CCCCO[C@@H]1CN(C)S(=O)(=O)c1ccc(F)cc1	1	·	·	0	·	0
NC(=O)c1ccccc1NC(=O)CCc1ccccc1	-2	10	59	48*	-2	·
C=CCC1(CC=C)CCCN1C(=O)C1CCC(=O)N(CCc2ccccc2)C1 (stereo not drawn)	1	29	103*	9	-6	1
COc1ccc2c3c(n(C)c2c1)[C@H](CO)N(Cc1ccc2c(c1)OCO2)CC31CN(C)C1	·	·	·	·	·	0
COc1cccc(NC(=O)c2cccc(NC(=O)c3ccco3)c2)c1	2	-1	·	3	1	0
C[C@@H](NC(=O)C[C@@H]1C[C@H]2c3cc(NC(=O)C4CCOCC4)ccc3O[C@H]2[C@H](CO)O1)c1ccccc1	2	·	·	2	·	0
O=C(O)CCCC(=O)Nc1cccc([N+](=O)[O-])c1	2	0	4	·	-5	0
CCNC(=O)C[C@@H]1CC[C@H]2[C@H](COc3ccc(NC(=O)Nc4ccccc4OC)cc3C(=O)N2C)O1	0	·	·	-1	·	0
CC(=O)N1C[C@@H]2C(c3ccc(Br)cc3)[C@H](C1)N2Cc1ccc(F)cc1 (stereo partly drawn)	·	·	·	·	·	0
Cc1ccc(N2C(=O)c3ccc(N)cc3C2=O)cc1	·	69*	·	67*	-4	·
Cc1ccc(S(=O)(=O)/N=C(/Nc2ccc(O)c(C(=O)O)c2)c2ccccc2)cc1	0	57*	-2	0	-2	0
O=C(N/N=C/c1cn(Cc2cccc(F)c2)c2ccccc12)c1cc(O)cc(O)c1	57*	2	-5	·	8	0
Cc1cccc(S(=O)(=O)N2C[C@@H](O)COC[C@@H]3O[C@H](CC(=O)N4CCN(C)CC4)CC[C@H]32)c1	-3	·	·	-4	·	0
CC(=O)N(C)C[C@H]1[C@@H](c2ccc(-c3cccc(C#N)c3)cc2)[C@@H](CO)N1C(C)=O	·	·	·	·	·	0
COC(=O)/C(=C1/Oc2cc(C)oc(=O)c2S1)C(F)(F)F	7	-11	-90	-35	·	·
Cc1ccc(N/C=C(/C#N)c2ccsc2)cc1	·	·	38	68*	1	·
CO[C@H]1CN(C)C(=O)c2cc(NC(=O)C3CC3)ccc2OC[C@H](C)N(CC2CCOCC2)C[C@H]1C	2	·	·	-9	·	0
CCC(=O)Nc1ccc2c(c1)C(=O)N(C)C[C@@H](OC)[C@@H](C)CN(CCc1ccccc1)[C@@H](C)CO2	-1	·	·	-4	·	0
COc1cccc(COc2ccc3ccc(=O)oc3c2)c1	2	25	61	39	-4	0
COc1ccc(-c2n[nH]c(C)c2-c2cc(OC)ccc2O)cc1	·	-6	4	-3	·	·

Source: PubChem BioAssay (Broad Institute)
